The source made the active and inactive calls. No cut-off for these calls is given here. Residues, ends and D or L forms follow the SMILES beside them. *: point of attachment. Cbz = O=C(OCc1ccccc1)*
Assays:
[1] = molecular target: Cruzipain (Trypanosoma cruzi, UniProt P25779); assay: Time dependent inhibition of Trypanosoma cruzi cruzain using Cbz-Phe-Arg-AMC as substrate assessed as inhibition constant for EI complex measured for 0.5 to 1 hr by fluorescence based analysis
[2] = tested on: Trypanosoma brucei brucei; assay: Antitrypanosomal activity against bloodstream form of Trypanosoma brucei brucei measured after 3 to 4 days by Z2 coulter counter based analysis; assay type: functional, organism-based
Procedure, shortened: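 Bloodstream-form T. b. brucei SM427 grown at 37 °C in HM1–9 with 10% FBS and penicillin–streptomycin, seeded at ~1×10⁶ cells. Inhibitor at 0.5–20 μM final (DMSO <1%). Cultures diluted daily to stay in log phase, with inhibitor re-added each time. Cells counted with a Coulter counter.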

[3] = tested on: Trypanosoma cruzi; assay: Antitrypanosomal activity against Trypanosoma cruzi infected in mouse C2C12 cells incubated for 2 days by DAPI staining based microscopic analysis; assay type: functional, organism-based; conditions: C2C12, 48 h
Procedure, shortened: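 Inhibitor added as 3-fold serial dilutions, top 40 μM (typically 0.02–40 μM), 2 days at 37 °C. Fixed with 2% PFA in PBS, stained with 5 μg/mL DAPI for >30 min in the dark, then imaged to count parasites and host cells.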

[4] = molecular target: Cruzipain (Trypanosoma cruzi) (UniProt P25779); assay: Reversible inhibition of Trypanosoma cruzi cruzain using Cbz-Phe-Arg-AMC as substrate assessed as enzyme recovery at 10 fold >apparent Ki preincubated for 2 hrs followed by 100-fold dilution in presence of substrate by rapid dilution assay relative to control; parameters: scale not given: the % may be the effect or the level left
[5] = molecular target: Cruzipain (Trypanosoma cruzi) (UniProt P25779); assay: Reversible inhibition of Trypanosoma cruzi cruzain using Cbz-Phe-Arg-AMC as substrate at 0.1 times apparent Ki preincubated for 2 hrs followed by 100-fold dilution in presence of substrate by rapid dilution assay relative to control
[6] = tested on: C2C12; assay: Cytotoxicity against mouse C2C12 cells assessed as reduction in cell viability at up to 40 uM; assay type: cell-based
[7] = molecular target: Cruzipain (Trypanosoma cruzi) (UniProt P25779); assay: Binding affinity to Trypanosoma cruzi cruzain assessed as formation of enzyme-inhibitor adducts by measuring mass changes by mass spectrometric analysis
[8] = molecular target: T1, Liver carboxylesterase (Sus scrofa, UniProt Q29550); assay: Stability of the compound in buffer at pH 7.5 assessed as porcine esterase-mediated compound degradation measured over 3 hrs by LC-MS analysis; assay type: ADME; conditions: pig, read-out: Drug degradation
T1 sequence (Q29550 whole entry): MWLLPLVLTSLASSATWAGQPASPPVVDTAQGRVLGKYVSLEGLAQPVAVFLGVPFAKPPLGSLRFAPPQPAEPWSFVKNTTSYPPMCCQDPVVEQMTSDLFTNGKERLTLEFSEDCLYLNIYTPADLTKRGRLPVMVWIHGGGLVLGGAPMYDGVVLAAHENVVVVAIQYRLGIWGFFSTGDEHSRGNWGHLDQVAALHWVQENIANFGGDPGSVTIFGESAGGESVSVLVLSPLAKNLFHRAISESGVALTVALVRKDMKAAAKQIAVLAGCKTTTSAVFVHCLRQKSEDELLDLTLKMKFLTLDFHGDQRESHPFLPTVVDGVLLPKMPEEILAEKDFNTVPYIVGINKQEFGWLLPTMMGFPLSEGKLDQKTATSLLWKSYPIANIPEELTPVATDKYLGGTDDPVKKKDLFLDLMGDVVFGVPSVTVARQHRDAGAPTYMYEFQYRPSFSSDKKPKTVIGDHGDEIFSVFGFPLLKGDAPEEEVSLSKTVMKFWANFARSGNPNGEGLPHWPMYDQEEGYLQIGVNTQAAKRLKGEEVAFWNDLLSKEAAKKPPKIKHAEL
Procedure, shortened: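 Prodrugs at 2 mM in cruzain assay buffer (pH 7.5, 10% DMSO) with porcine liver esterase at 40 U/mL, shaken at 37 °C. Controls without esterase and buffer only. Aliquots taken at 0–300 min and quenched with MeCN, then the supernatant analysed by HPLC–MS with detection at 270 nm.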

[9] = Stability of the compound in buffer at pH 7.5 assessed as conversion to N-((2S)-1-((3S)-2-hydroxychroman-3-ylamino)-1-oxo-3-phenylpropan-2-yl)-4-methylpiperazine-1-carboxamide by measuring half life by LC-MS analysis; assay type: physicochemical
[10] = molecular target: Cytochrome P450 3A4 (Homo sapiens, UniProt P08684); assay: Metabolic stability of the compound assessed as CYP3A4 (unknown origin)-mediated conversion to N-((2S)-1-((3S)-2-hydroxychroman-3-ylamino)-1-oxo-3-phenylpropan-2-yl)-4-methylpiperazine-1-carboxamide measured up to 4 hrs in presence of NADPH-regenerating system; assay type: ADME
[11] = molecular target: Cytochrome P450 2D6 (Homo sapiens, UniProt P10635); assay: Metabolic stability of the compound assessed as CYP2D6 (unknown origin)-mediated conversion to N-((2S)-1-((3S)-2-hydroxychroman-3-ylamino)-1-oxo-3-phenylpropan-2-yl)-4-methylpiperazine-1-carboxamide measured up to 4 hrs in presence of NADPH-regenerating system; assay type: ADME
[12] = molecular target: Cytochrome P450 2C9 (Homo sapiens, UniProt P11712); assay: Metabolic stability of the compound assessed as CYP2C9 (unknown origin)-mediated conversion to N-((2S)-1-((3S)-2-hydroxychroman-3-ylamino)-1-oxo-3-phenylpropan-2-yl)-4-methylpiperazine-1-carboxamide measured up to 4 hrs in presence of NADPH-regenerating system; assay type: ADME
[13] = molecular target: Cruzipain (Trypanosoma cruzi) (UniProt P25779); assay: Time dependent inhibition of Trypanosoma cruzi cruzain using Cbz-Phe-Arg-AMC as substrate measured after >= 20 mins; conditions: time min >=20, TDE = time-dependent effect
Procedure, shortened: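 Started by adding cruzain to 0.2 nM. Fluorescence (ex 360 / em 460 nm) followed for 20–60 min.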

[14] = Chemical stability of the compound in NMR buffer in absence of DTT assessed as phenylhydrazone formation at 0.2 mM incubated for 2 hrs in presence of 1 M phenyl hydrazine by UV absorbance based analysis; assay type: physicochemical; conditions: 200 µM
Procedure, shortened: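 0.2 mM compound treated with 1 mM phenylhydrazine final (added from a 1 M stock) in NMR buffer lacking DTT, with a DMSO control. Phenylhydrazone formation followed continuously by UV absorbance at 282 nm for 2 h.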

[15] = molecular target: Cruzipain (Trypanosoma cruzi) (UniProt P25779); assay: Binding affinity to Trypanosoma cruzi cruzain assessed as covalent bond formation between compound and Cys25 residue by 2D HSQC NMR spectroscopy analysis
Procedure, shortened: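 ¹³C-labelled lactol diluted from a 10 mM DMSO-d6 stock into NMR buffer. Control at 0.6 mM; sample at 0.4 mM with 0.44 mM freshly SEC-purified cruzain. ¹H-¹³C HSQC recorded at 800 MHz and 25 °C, with a spectrum acquired after 1 h with enzyme.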

[16] = molecular target: Cruzipain (Trypanosoma cruzi) (UniProt P25779); assay: Reversible inhibition of Trypanosoma cruzi cruzain using Cbz-Phe-Arg-AMC as substrate assessed as enzyme recovery preincubated for 2 hrs followed by 100-fold dilution in presence of substrate by rapid dilution assay
[17] = molecular target: Cruzipain (Trypanosoma cruzi) (UniProt P25779); assay: Time dependent inhibition of Trypanosoma cruzi cruzain using Cbz-Phe-Arg-AMC as substrate assessed as association rate constant for EI complex measured over 30 mins
[18] = Selectivity index, ratio of EC50 for antitrypanosomal activity against bloodstream form of Trypanosoma brucei brucei measured after 3 to 4 days by Z2 coulter counter based analysis to Ki for time dependent inhibition of Trypanosoma cruzi cruzain using Cbz-Phe-Arg-AMC as substrate assessed as inhibition constant for EI complex measured for 0.5 to 1 hr by fluorescence based analysis; assay type: toxicity
[19] = tested on: SARS-CoV-2; assay: Antiviral activity against SARS-CoV-2 infected in human A549 cells transfected with ACE2 assessed as virus-induced cytopathic effect incubated for 4 days by microscopic analysis; assay type: functional, organism-based; conditions: Severe acute respiratory syndrome coronavirus 2, A549, 96 h
[20] = Inhibition of SARS-CoV-2 3CLpro using ACC-SAVLQSGFRK(DNP)-NH2 as substrate assessed as inhibition constant measured for 0.5 to 1 hr by fluorescence based analysis; parameters: species or system Severe acute respiratory syndrome coronavirus 2
[21] = molecular target: Procathepsin L (Homo sapiens, UniProt P07711); assay: Inhibition of human Cathepsin L
Sequence of Procathepsin L (P07711 whole entry): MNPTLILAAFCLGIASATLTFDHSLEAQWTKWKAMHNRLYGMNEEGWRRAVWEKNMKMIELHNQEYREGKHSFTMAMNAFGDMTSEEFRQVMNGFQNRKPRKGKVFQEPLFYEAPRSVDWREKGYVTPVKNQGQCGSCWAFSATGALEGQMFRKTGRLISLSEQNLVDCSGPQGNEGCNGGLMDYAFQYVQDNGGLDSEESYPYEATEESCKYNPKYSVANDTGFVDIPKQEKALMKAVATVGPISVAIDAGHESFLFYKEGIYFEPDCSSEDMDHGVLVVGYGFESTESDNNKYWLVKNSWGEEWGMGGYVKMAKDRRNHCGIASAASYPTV

Sequence of Cruzipain (Trypanosoma cruzi) (P25779 123-467 limits assumed): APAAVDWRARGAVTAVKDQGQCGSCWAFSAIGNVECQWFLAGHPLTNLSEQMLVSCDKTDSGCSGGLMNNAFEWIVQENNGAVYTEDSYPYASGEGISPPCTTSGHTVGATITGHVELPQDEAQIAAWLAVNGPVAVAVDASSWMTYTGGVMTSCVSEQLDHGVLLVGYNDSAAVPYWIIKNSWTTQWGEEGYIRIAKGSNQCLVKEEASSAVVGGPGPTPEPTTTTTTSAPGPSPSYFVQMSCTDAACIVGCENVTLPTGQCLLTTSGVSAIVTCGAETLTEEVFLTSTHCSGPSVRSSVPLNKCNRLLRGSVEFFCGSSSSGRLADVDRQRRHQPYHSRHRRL
Sequence of Cruzipain (P25779 whole entry): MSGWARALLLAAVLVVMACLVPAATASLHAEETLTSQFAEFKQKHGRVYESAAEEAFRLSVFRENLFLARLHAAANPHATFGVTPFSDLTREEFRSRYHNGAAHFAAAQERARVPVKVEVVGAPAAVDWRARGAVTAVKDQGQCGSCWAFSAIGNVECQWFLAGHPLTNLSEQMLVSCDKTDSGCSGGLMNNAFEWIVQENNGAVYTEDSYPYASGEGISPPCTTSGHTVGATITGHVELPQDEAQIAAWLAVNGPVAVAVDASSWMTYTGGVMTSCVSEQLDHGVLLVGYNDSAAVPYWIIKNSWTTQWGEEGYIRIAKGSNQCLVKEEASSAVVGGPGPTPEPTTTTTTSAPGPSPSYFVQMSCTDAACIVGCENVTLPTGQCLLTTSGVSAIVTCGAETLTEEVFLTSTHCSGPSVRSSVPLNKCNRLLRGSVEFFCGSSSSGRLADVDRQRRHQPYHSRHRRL
Sequence of Cytochrome P450 2D6 (P10635 whole entry): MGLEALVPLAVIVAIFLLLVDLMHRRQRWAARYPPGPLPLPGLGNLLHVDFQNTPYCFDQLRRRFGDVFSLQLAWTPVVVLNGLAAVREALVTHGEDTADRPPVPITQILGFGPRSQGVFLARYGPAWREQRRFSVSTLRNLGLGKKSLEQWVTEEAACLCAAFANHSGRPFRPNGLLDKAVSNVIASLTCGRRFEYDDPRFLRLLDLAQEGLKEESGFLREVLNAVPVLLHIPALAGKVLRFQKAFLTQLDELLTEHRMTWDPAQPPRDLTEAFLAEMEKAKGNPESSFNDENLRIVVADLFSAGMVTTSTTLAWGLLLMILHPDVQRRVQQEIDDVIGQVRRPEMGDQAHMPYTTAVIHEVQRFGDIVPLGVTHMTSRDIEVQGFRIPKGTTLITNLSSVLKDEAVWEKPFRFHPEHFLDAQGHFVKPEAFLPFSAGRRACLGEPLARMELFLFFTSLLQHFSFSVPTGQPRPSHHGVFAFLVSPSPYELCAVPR
Sequence of Cytochrome P450 3A4 (P08684 whole entry): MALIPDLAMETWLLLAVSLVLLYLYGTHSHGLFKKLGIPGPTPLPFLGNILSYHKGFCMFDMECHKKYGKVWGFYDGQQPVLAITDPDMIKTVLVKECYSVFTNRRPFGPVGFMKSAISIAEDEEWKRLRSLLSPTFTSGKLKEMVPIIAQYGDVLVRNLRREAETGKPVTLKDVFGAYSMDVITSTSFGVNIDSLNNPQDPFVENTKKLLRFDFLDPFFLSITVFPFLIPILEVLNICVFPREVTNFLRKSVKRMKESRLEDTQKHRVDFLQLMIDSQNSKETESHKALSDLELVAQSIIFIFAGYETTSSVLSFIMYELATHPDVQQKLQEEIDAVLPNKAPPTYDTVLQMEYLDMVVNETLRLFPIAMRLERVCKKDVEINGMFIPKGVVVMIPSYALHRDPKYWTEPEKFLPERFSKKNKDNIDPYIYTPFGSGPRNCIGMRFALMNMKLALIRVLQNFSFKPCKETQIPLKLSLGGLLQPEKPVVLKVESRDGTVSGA
Sequence of Cytochrome P450 2C9 (P11712 whole entry): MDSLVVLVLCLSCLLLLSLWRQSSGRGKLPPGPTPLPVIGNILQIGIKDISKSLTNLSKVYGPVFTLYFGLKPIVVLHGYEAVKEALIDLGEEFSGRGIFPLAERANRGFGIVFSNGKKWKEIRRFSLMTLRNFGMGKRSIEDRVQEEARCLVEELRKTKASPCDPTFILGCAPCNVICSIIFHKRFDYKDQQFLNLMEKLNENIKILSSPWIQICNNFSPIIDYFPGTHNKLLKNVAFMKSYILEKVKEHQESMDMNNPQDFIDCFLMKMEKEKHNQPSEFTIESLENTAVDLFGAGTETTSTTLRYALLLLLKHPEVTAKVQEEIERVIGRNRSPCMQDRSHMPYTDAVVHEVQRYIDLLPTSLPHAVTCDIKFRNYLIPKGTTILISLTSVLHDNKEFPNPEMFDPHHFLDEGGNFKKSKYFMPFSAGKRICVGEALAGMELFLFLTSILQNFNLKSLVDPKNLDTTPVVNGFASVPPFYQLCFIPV

## COC(=O)c1ccc2c(c1)C[C@H](NC(=O)[C@H](Cc1ccccc1)NC(=O)OCc1ccccc1)C(O)O2 (stereo partly specified)
[1]
  Ki: 0.018 µM
[2]
  EC50: 4 µM
[3]
  EC50: 3.5 µM
[4]
  Activity: 91%
[5]
  inhibition: 9%
[6]
  Activity: Non-Toxic

## CN1CCN(C(=O)N[C@@H](Cc2ccccc2)C(=O)N[C@@H]2Cc3ccccc3C[C@H]2O)CC1 (mixture of isomers)
[1]
  Ki: > 100 µM

## CN1CCN(C(=O)N[C@@H](Cc2ccccc2)C(=O)N[C@H](/C=C/S(=O)(=O)c2ccccc2)CCc2ccccc2)CC1 [K-777]
[3]
  EC50: 0.04 µM
[6]
  Activity: Toxic

## O=C(N[C@@H](Cc1ccccc1)C(=O)N[C@H]1Cc2cc(Cl)ccc2OC1O)OCc1ccccc1 (stereo partly specified)
[1]
  Ki: 0.074 µM
[2]
  EC50: 5.8 µM
[4]
  Activity: 91%
[5]
  inhibition: 9%
[6]
  Activity: Non-Toxic

## O=C(N[C@@H](Cc1ccccc1)C(=O)N[C@H]1Cc2cc(F)ccc2OC1O)OCc1ccccc1 (stereo partly specified)
[1]
  Ki: 0.048 µM
[2]
  EC50: 2.7 µM
[3]
  EC50: 3.5 µM
[4]
  Activity: 91%
[5]
  inhibition: 9%
[7]
  Activity: Active
[6]
  Activity: Non-Toxic

## CC(=O)OC1Oc2ccccc2C[C@@H]1NC(=O)[C@H](Cc1ccccc1)NC(=O)N1CCN(C)CC1 (stereo partly specified)
[1]
  Ki: 1 µM
[2]
  EC50: 3.7 µM
[3]
  EC50: 13 µM
[6]
  Activity: Non-Toxic
[8]
  metabolised at 3 h: 10%
[9]
  t1/2: 48 min

## CC(C)OC1Oc2ccccc2C[C@@H]1NC(=O)[C@H](Cc1ccccc1)NC(=O)N1CCN(C)CC1 (stereo partly specified)
[1]
  Ki: > 5 µM
[2]
  EC50: 14 µM
[6]
  Activity: Non-Toxic
[10]
  Stability: Stable
[11]
  Stability: Stable
[12]
  Stability: Stable

## CCC(=O)OC1Oc2ccccc2C[C@@H]1NC(=O)[C@H](Cc1ccccc1)NC(=O)N1CCN(C)CC1 (stereo partly specified)
[1]
  Ki: > 5 µM
[2]
  EC50: 3.1 µM
[6]
  Activity: Non-Toxic
[9]
  t1/2: 24 min

## O=C(Cn1ccnc1[N+](=O)[O-])NCc1ccccc1 [BENZNIDAZOLE]
[3]
  EC50: 4 µM

## O=C(CN[C@@H](Cc1ccccc1)C(=O)N[C@H](CO)Cc1ccccc1O)OCc1ccccc1
[1]
  Ki: > 10 µM

## CN1CCN(C(=O)N[C@@H](Cc2ccccc2)C(=O)N[C@H]2Cc3ccccc3OC2O)CC1 (stereo partly specified)
[1]
  Ki: 0.047 µM
[2]
  EC50: 0.6 µM
[3]
  EC50: > 20 µM
[13]
  inhibition: Tde
[7]
  Activity: Active
[14]
  Stability: Stable
[15]
  Activity: Active
[6]
  Activity: Non-Toxic
[16]
  Activity: inactive

## O=C[C@H](Cc1ccccc1)NC(=O)[C@H](Cc1ccccc1)NC(=O)OCc1ccccc1 (Cbz-Phe-Phe-aldehyde)
[1]
  Ki: 0.00044 µM
[17]
  Ka: 7.6 10^-4/s
[2]
  EC50: 3.3 µM
[3]
  EC50: 0.5 µM
[18]
  Ratio: 7500
[6]
  Activity: Toxic
[16]
  Activity: inactive

## COc1ccc2c(c1)C[C@H](NC(=O)[C@H](Cc1ccccc1)NC(=O)OCc1ccccc1)C(O)O2 (stereo partly specified)
[1]
  Ki: 0.35 µM
[2]
  EC50: 2.6 µM
[4]
  Activity: 91%
[5]
  inhibition: 9%
[6]
  Activity: Non-Toxic

## Cc1ccc2c(c1)C[C@H](NC(=O)[C@H](Cc1ccccc1)NC(=O)OCc1ccccc1)C(O)O2 (stereo partly specified)
[2]
  EC50: 0.5 µM
[3]
  EC50: 5.7 µM
[4]
  Activity: 91%
[5]
  inhibition: 9%
[7]
  Activity: Active
[6]
  Activity: Non-Toxic

## CN1CCN(C(=O)N[C@@H](Cc2ccccc2)C(=O)N[C@H](C=O)CCc2ccccc2)CC1
[13]
  inhibition: Tde
[14]
  Stability: Unstable
[16]
  Activity: inactive

## CC(C)[C@H](NC(=O)OCc1ccccc1)C(=O)N[C@@H](CC1CCCCC1)C(=O)N[C@H](C=O)Cc1ccc[nH]c1=O
[19]
  EC50: 5 µM
[20]
  Ki: 0.009 µM
[21]
  Ki: 0.053 µM

## CC(C)C(=O)OC1Oc2ccccc2C[C@@H]1NC(=O)[C@H](Cc1ccccc1)NC(=O)N1CCN(C)CC1 (stereo partly specified)
[1]
  Ki: > 5 µM
[2]
  EC50: 4 µM
[3]
  EC50: 10 µM
[6]
  Activity: Non-Toxic
[9]
  t1/2: 16 min

## CCOC1Oc2ccccc2C[C@@H]1NC(=O)[C@H](Cc1ccccc1)NC(=O)N1CCN(C)CC1 (stereo partly specified)
[1]
  Ki: > 5 µM
[2]
  EC50: 12 µM
[6]
  Activity: Non-Toxic
[10]
  Stability: Stable
[11]
  Stability: Stable
[12]
  Stability: Stable

## O=C(N[C@@H](Cc1ccccc1)C(=O)N[C@H]1Cc2ccccc2OC1O)OCc1ccccc1 (stereo partly specified)
[1]
  Ki: 0.049 µM
[2]
  EC50: 6.8 µM
[3]
  EC50: 2.9 µM
[4]
  Activity: 91%
[5]
  inhibition: 9%
[7]
  Activity: Active
[6]
  Activity: Non-Toxic

## COc1ccccc1C[C@@H](C=O)NC(=O)[C@H](Cc1ccccc1)NCC(=O)OCc1ccccc1
[1]
  Ki: 0.022 µM
